Numbered stars: 1 amine (or outer) side, 2 acyl side, 3 side chain; on linkers, the order of the positions; unused ones are H or OH. Square brackets hold non-standard residues; d marks the D form. Peptide text beside a SMILES is read from it. X1 = CC[C@H](O)[C@H](N[*:1])C(=O)[*:2]; azaGly = NNC(=O)O
How the values were obtained:
[1] = target: Opioid receptors; mu & delta (Homo sapiens, UniProt P41143+P35372); assay: Inhibition of electrically evoked contraction of guinea pig ileum (myenteric plexus;longitudinal muscle)[agonist action at mu 1 opioid receptors) and inhibition of electrically evoked contraction of mouse vas deferens (agonist action at delta 1 opioid receptor); type: functional, tissue-based
[2] = target: T1, Delta-type opioid receptor (Rattus norvegicus, UniProt P33533); assay: Inhibition of [3H]DSLET binding to delta 1 opioid receptors in rat brain membranes; type: cell membranes
T1 sequence (P33533 whole entry): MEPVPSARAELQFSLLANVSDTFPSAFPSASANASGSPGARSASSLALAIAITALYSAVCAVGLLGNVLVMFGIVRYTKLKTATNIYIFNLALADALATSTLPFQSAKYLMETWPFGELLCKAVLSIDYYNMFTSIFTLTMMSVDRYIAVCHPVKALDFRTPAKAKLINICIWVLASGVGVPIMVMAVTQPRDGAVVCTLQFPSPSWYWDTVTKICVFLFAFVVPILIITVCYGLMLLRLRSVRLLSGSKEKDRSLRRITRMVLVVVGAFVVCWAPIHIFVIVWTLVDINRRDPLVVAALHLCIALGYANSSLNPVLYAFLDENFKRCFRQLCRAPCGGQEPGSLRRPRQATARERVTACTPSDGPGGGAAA

Mu-type opioid receptor [3] = target: Mu-type opioid receptor (Rattus norvegicus, UniProt P33535); assay: Inhibition of [3H]DAGO binding to mu 1 opioid receptor in rat brain membranes; type: cell membranes
Sequence of Mu-type opioid receptor (Rattus norvegicus, UniProt P33535) (P33535 whole entry): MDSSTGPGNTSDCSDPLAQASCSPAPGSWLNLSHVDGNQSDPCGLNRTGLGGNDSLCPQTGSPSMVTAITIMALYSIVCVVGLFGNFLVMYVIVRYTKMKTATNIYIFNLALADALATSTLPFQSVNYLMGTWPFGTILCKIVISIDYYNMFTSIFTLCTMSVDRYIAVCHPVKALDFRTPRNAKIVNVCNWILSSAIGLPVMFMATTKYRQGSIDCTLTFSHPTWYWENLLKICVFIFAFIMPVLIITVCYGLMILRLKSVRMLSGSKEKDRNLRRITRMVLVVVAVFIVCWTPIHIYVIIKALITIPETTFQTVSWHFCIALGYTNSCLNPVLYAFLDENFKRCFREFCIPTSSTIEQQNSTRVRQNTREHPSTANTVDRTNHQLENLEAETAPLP
Outline: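 Rat brain membranes, 0.6–0.7 mg protein, in 50 mM Tris-HCl pH 7.4 with 1 nM [3H]DAGO. Incubated 40 min at 35 °C, then filtered and washed with cold buffer. Bound radioactivity counted by scintillation. Nonspecific binding taken with 10 µM levorphanol, triplicates. Nine unlabeled-ligand concentrations, Hill-plot fit, Ki by Cheng-Prusoff. Three to six independent determinations.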

Mu-type opioid receptor [4] = target: Mu-type opioid receptor (Cavia porcellus, UniProt P97266); assay: Inhibition of electrically evoked contraction of guinea pig ileum (myenteric plexus:longitudinal muscle preparation) by agonist action at mu 1 opioid receptors; type: functional, tissue-based
Sequence of Mu-type opioid receptor (Cavia porcellus, UniProt P97266) (P97266 whole entry): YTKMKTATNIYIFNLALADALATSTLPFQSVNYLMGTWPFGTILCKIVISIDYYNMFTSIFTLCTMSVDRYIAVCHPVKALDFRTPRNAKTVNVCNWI
Outline: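 Electrically stimulated guinea pig ileum twitch. IC50 for half-maximal inhibition taken from six to eight log dose-response curves, six concentrations each. [Met]enkephalin IC50 measured on the same preparation. Agonist IC50 multiplied by the mean [Met]enkephalin IC50 divided by that assay's [Met]enkephalin IC50.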

Mus musculus [5] = assay: Analgesic potency in mice after icv injection and 10 min before exposing to hot plate; type: functional
Outline: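 Albino mice, 24–28 g, given drug icv by hand (10 µL, modified 30-gauge needle). Jump latency timed on a 55 ± 0.2 °C hot plate 10 min later, experimenter blind. Cut-off 180 s = 100% analgesia. Percent analgesia = (Tt−Tc)/(180 s−Tc). 10 mice per point. AD50 and 95% confidence limits by Litchfield–Wilcoxon.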

Mus musculus [6] = species: Mus musculus; assay: Inhibitory activity after protection from beta-CNS-induced inactivation in MVD; type: functional
Mus musculus [7] = species: Mus musculus; assay: Inhibitory activity before protection from beta-CNS-induced inactivation in MVD; type: functional
[8] = target: T1, Delta-type opioid receptor; assay: Ability to inhibit the binding of [3H]DSLET to Opioid receptor delta 1 in rat brain membranes; type: cell membranes

Row | Structure (SMILES) | IC50 [1] | Ki [2] [nM] | Ki (Mu-type opioid receptor [3]) [nM] | IC50 (Mu-type opioid receptor [4]) [nM] | dose (Mus musculus [5]) [pmol/mouse] | IC50 (Mus musculus [6]; Mus musculus) [nM] | IC50 (Mus musculus [7]; Mus musculus) [nM] | IC50 (Mus musculus [6]) [nM] | IC50 (Mus musculus [7]) [nM] | Ki [8] [nM]
1 | CCN(C(=O)CNC(=O)[C@@H](C)NC(=O)[C@@H](N)Cc1ccc(O)cc1)C(C)CC(C)C (stereo partly specified) | 1800 nM | 3450 | 35.5 | 216 |  |  |  |  |  | 
2 | CC(C)C[C@H](NC(=O)[C@H](Cc1ccccc1)NC(=O)CNC(=O)[C@@H](CO)NC(=O)[C@@H](N)Cc1ccc(O)cc1)C(=O)N[C@H](C(=O)O)[C@@H](C)O |  | 4.8 |  | 406 | 130 | 0.65 | 0.38 |  |  | 
3 | CC(C)C[C@H](NC(=O)[C@H](Cc1ccccc1)NC(=O)CNC(=O)[C@H](NC(=O)[C@@H](N)Cc1ccc(O)cc1)[C@H](C)O)C(=O)N[C@@H](CO)C(=O)O | 0.25 nM | 4.18 | 41.9 | 99 |  |  |  |  |  | 
4 | CC(C)C[C@H](NC(=O)[C@H](Cc1ccccc1)NC(=O)CNC(=O)[C@H](NC(=O)[C@@H](N)Cc1ccc(O)cc1)[C@H](C)O)C(=O)N[C@H](C(=O)O)[C@@H](C)O [listing 1 of 2 here] | 0.15 nM |  | 25.3 | 460 |  |  |  | 0.22 | 0.13 | 
5 | CC(C)C[C@H](NC(=O)[C@H](Cc1ccccc1)NC(=O)CNC(=O)[C@H](NC(=O)[C@@H](N)Cc1ccc(O)cc1)[C@H](C)O)C(=O)N[C@H](C(=O)O)[C@@H](C)O [listing 2 of 2 here] |  |  |  |  | 50 |  |  |  |  | 
6 | CC(C)C[C@H](NC(=O)[C@H](CC(C)C)NC(=O)[C@H](Cc1ccccc1)NC(=O)CNC(=O)[C@H](NC(=O)[C@@H](N)Cc1ccc(O)cc1)[C@H](C)O)C(=O)O | 0.41 nM | 2.65 | 38 | 260 |  |  |  |  |  | 
7 | CC(C)CC(C)NC(=O)CNC(=O)[C@H](C)NC(=O)[C@@H](N)Cc1ccc(O)cc1 (stereo partly specified) | >= 50000 nM |  |  | ≥ 50000 |  |  |  |  |  | 
8 | CC(C)CC(C)NC(=O)CNC(=O)[C@@H](CO)NC(=O)[C@@H](N)Cc1ccc(O)cc1 (stereo partly specified) | 990 nM | 1370 | 43 | 718 |  |  |  |  |  | 
9 | CC(C)CC(C)NC(=O)CNC(=O)[C@@H](COC(C)(C)C)NC(=O)[C@@H](N)Cc1ccc(O)cc1 (stereo partly specified) | 105 nM | 39 | 13.7 | 111 |  |  |  |  |  | 
10 | CC(C)C[C@H](NC(=O)[C@H](Cc1ccccc1)NC(=O)CNC(=O)[C@H](NC(=O)[C@@H](N)Cc1ccc(O)cc1)[C@H](C)O)C(=O)N1C[C@H](O)C[C@H]1C(=O)O | 1.1 nM | 7.6 | 43.8 | 88 | 252 |  |  |  |  | 
11 | CC(C)CCNC(=O)CNC(=O)[C@@H](C)NC(=O)[C@@H](N)Cc1ccc(O)cc1 | 3410 nM | 1020 | 10 | 323 |  |  |  |  |  | 
12 | CC(C)C[C@H](NC(=O)[C@H](CC(C)C)NC(=O)[C@H](Cc1ccccc1)NC(=O)CNC(=O)[C@@H](CO)NC(=O)[C@@H](N)Cc1ccc(O)cc1)C(=O)O | 2.45 nM | 9.12 | 158 | 257 | 610 |  |  |  |  | 
13 | CSCC[C@@H](NC(=O)[C@@H](N)Cc1ccc(O)cc1)C(=O)NCC(=O)NCCC(C)C | 733 nM | 600 | 15 | 154 |  |  |  |  |  | 
14 | CC(C)CC(C)NC(=O)CNC(=O)C(C)(C)NC(=O)[C@@H](N)Cc1ccc(O)cc1 (stereo partly specified) | 4720 nM | 6880 | 171 | 1850 |  |  |  |  |  | 
15 | CC(C)C[C@@H](C(=O)N[C@H](C(=O)O)[C@@H](C)O)N(C)C(=O)[C@H](Cc1ccccc1)NC(=O)CNC(=O)[C@H](NC(=O)[C@@H](N)Cc1ccc(O)cc1)[C@H](C)O | 1.33 nM | 30.7 | 157 | 224 |  |  |  |  |  | 
16 | CC(C)C[C@@H](C(=O)NCCO)N(C)C(=O)CNC(=O)[C@@H](C)NC(=O)[C@@H](N)Cc1ccc(O)cc1 | 3180 nM | 3810 | 116 | 379 |  |  |  |  |  | 
17 | CC(C)CC(C)NC(=O)CNC(=O)[C@@H](C)NC(=O)[C@@H](N)Cc1ccc(O)cc1 (stereo partly specified) | 1050 nM | 480 | 17 | 237 |  |  |  |  |  | 
18 | CC[C@H](O)[C@H](NC(=O)[C@@H](N)Cc1ccc(O)cc1)C(=O)NCC(=O)N[C@@H](Cc1ccccc1)C(=O)N[C@@H](CC(C)C)C(=O)N[C@H](C(=O)O)[C@@H](C)O (H-Y[X1]GFLT-OH) | 0.05 nM | 2.2 | 16 | 21.3 |  |  |  |  |  | 
19 | CC(C)C[C@H](NC(=O)[C@H](Cc1ccccc1)NC(=O)CNC(=O)NNC(=O)[C@@H](N)Cc1ccc(O)cc1)C(=O)N[C@H](C(=O)O)[C@@H](C)O (H-Y[azaGly]GFLT-OH) | 38 nM | 395 | 9790 | 14000 |  |  |  |  |  | 
20 | CC(C)C[C@@H](NC(=O)[C@H](Cc1ccccc1)NC(=O)CNC(=O)[C@@H](C)NC(=O)[C@@H](N)Cc1ccc(O)cc1)C(=O)O [DADLE] |  |  |  |  | 12 |  |  |  |  | 
21 | C[C@@H](NC(=O)[C@@H](N)Cc1ccc(O)cc1)C(=O)NCC(=O)N(C)[C@@H](Cc1ccccc1)C(=O)NCCO [DAMGO] |  |  |  | 11.5 | 1 | 2400 | 100 |  |  | 700
